Source: ChEMBL document CHEMBL1121901, “Synthesis and structure-activity relationship of spiro[isochromanpiperidine] analogues for inhibition of histamine release” (1981)
Activity calls are given as the source filed them. The rule behind the calls is not given here.

Assays:
[1] = species on record: Rattus norvegicus; experiment: (§1) Inhibitory activity on the compound 48/80 induced release of Histamine from isolated rat peritoneal mast cells at a dose of 5*10e-4 mol; assay type: functional
Method in brief: (§2)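 Rat peritoneal cells (~10% mast cells) collected by lavage with Tris-HCl-buffered (10 mmol, pH 7.4) salt solution. The reaction was stopped on ice. Histamine was measured by o-phthalaldehyde fluorometry in duplicate, expressed as % of total minus spontaneous release, with % inhibition taken versus 48/80 alone.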

[2] = species on record: Rattus norvegicus; experiment: Inhibitory activity against 48/80 induced release of Histamine from isolated rat peritoneal mast cells at a dose of 5*10e-4 mol; Inactive; assay type: functional, cell-based
[3] = species on record: Rattus norvegicus; experiment: Inhibitory activity against 48/80 induced release of Histamine from isolated rat peritoneal mast cells at a dose of 10e-3 mol; Inactive; assay type: functional, cell-based; method in brief: as §2
[4] = species on record: Rattus norvegicus; experiment: Inhibitory activity against 48/80 induced release of Histamine from isolated rat peritoneal mast cells at a dose of 10e-3 mol; assay type: functional; method in brief: as §2
[5] = species on record: Rattus norvegicus; experiment: Inhibitory activity against 48/80 induced release of Histamine from isolated rat peritoneal mast cells at a dose of 2*10e-4 mol; assay type: functional; method in brief: as §2
[6] = species on record: Rattus norvegicus; experiment: Inhibitory activity against 48/80 induced release of Histamine from isolated rat peritoneal mast cells at a dose of 5*10e-4 mol; assay type: functional; method in brief: as §2
[7] = species on record: Rattus norvegicus; experiment: Inhibitory activity on the compound (in 0.5% CMC solution) 48/80 induced release of Histamine rat mast cell degranulation at a dose of 0.25micorg/mL, incubated for 15 min at 37 degree C; assay type: functional
Method in brief: (§3)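 Harvested rat peritoneal mast cells were preincubated 15 min at 37 °C with test compound suspended in 0.5% CMC (final 10^-3 mol/L). Degranulation was scored by inverted phase-contrast microscopy, counting >100 mast cells. % inhibition = 100[1 − (X − Z)/(Y − Z)], where Z corrects for degranulation in control medium.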

[8] = species on record: Rattus norvegicus; experiment: Inhibitory activity on the compound 48/80 induced release of Histamine from isolated rat peritoneal mast cells at a dose of 10e-3 mol; assay type: functional; method in brief: as §2
[9] = species on record: Rattus norvegicus; experiment: Inhibitory activity on the compound 48/80 induced release of Histamine from isolated rat peritoneal mast cells at a dose of 2*10e-4 mol; assay type: functional; method in brief: as §2
[10] = species on record: Rattus norvegicus; experiment: as §1; assay type: functional; method in brief: as §2; remark: listed apart in the source
[11] = species on record: Rattus norvegicus; experiment: Inhibitory activity of histamine release at 2*10e-3 mol; assay type: functional
[12] = species on record: Rattus norvegicus; experiment: Inhibitory activity on compound (in 0.5% CMC solution) 48/80 induced rat mast cell degranulation at a dose of 0.25micorg/mL, incubated for 15 min at 37 degree C; assay type: functional; method in brief: as §3
[13] = species on record: Rattus norvegicus; experiment: Inhibitory activity (10e-3 mol/L) against 48/80 induced rat mast cell degranulation at a dose of 0.25ug/mL, incubated for 15 min at 37 degree C; assay type: functional; method in brief: as §3

Structure (SMILES)	inhibition [2]	Inhibition [4]	Inhibition [6]	also measured
CCCCCCCCCCN1CCC2(CC1)Cc1ccccc1C(=O)O2				inhibition [1]: inactive
CN1CCC2(CC1)COC(=O)c1ccccc12	inactive			
OCC1(c2ccccc2)CCN(Cc2ccccc2)CC1				inhibition [3]: inactive
Cl.c1ccc(CCN2CCC3(CC2)COCc2ccccc23)cc1		100%	96%	Inhibition [5]: 28%
CCCCCN1CCC2(CC1)Cc1ccccc1C(=O)O2.Cl		79%	35%	Inhibition [5]: 23%
O=C1OC2(CCNCC2)Cc2ccccc21	inactive			
CN(CCC1(C)COCc2ccccc21)Cc1ccccc1 (centres undefined)				Inhibition [7]: -8%
CCCN1CCC2(CC1)Cc1ccccc1C(=O)O2	inactive			
CCCCCCCN1CCC2(CC1)Cc1ccccc1C(=O)O2.Cl				Inhibition [8]: 100%; Inhibition [9]: 64%; Inhibition [10]: 100%
CCOC(=O)C1c2ccccc2C(=O)OC12CCN(C)CC2 (centres undefined)	inactive			
Cl.O=C1OC2(CCN(CCc3ccccc3)CC2)Cc2ccccc21		86%	6%	
O=C1OCC2(CCN(CCc3ccccc3)CC2)c2ccccc21		100%	94%	Inhibition [5]: 15%
CCCCCCCCN1CCC2(CC1)Cc1ccccc1C(=O)O2				inhibition [1]: inactive
OCC1(c2ccccc2)CCN(CCc2ccccc2)CC1		49%		
CCCCCCN1CCC2(CC1)Cc1ccccc1C(=O)O2.Cl			67%	Inhibition [5]: 32%
Cl.O=C1OC2(CCN(Cc3ccccc3)CC2)Cc2ccccc21		76%	40%	Inhibition [5]: 20%; Inhibition [7]: 94.5%

Structure (SMILES)	inhibition [2]	Inhibition [4]	Inhibition [6]	also measured
Cl.O=C1OC2(CCN(CCCc3ccccc3)CC2)Cc2ccccc21		85%	18%	Inhibition [5]: 5%
C[N+]1(Cc2ccccc2)CCC2(CC1)Cc1ccccc1C(=O)O2.[I-] (centres undefined)				Inhibition [11]: 28%
C=CCN1CCC2(CC1)OC(=O)c1ccccc1C2C(=O)OCC (centres undefined)	inactive			
CN1CCC2(CC1)Cc1ccccc1C(=O)O2	inactive			
CCCCN1CCC2(CC1)Cc1ccccc1C(=O)O2.Cl		85%	43%	Inhibition [5]: 18%
CN1CCC2(CC1)COCc1ccccc12	inactive			
O=C([O-])c1cc(=O)c2c(OCC(O)COc3cccc4oc(C(=O)[O-])cc(=O)c34)cccc2o1.[Na+].[Na+] [CROMOLYN SODIUM]		80%	58%	Inhibition [5]: 31%
O=C1OC2(CCC(Cc3ccccc3)CC2)Cc2ccccc21 (centres undefined)				Inhibition [12]: 52%
CCOC(=O)C1c2ccccc2C(=O)OC12CCN(Cc1ccccc1)CC2.Cl (centres undefined)		84%	12%	
C=CCN1CCC2(CC1)Cc1ccccc1C(=O)O2	inactive			
CN1CCC(CO)(c2ccccc2)CC1				inhibition [3]: inactive
Cl.O=C1OCC2(CCN(Cc3ccccc3)CC2)c2ccccc21				Inhibition [5]: 5%; Inhibition [10]: 31%
CC(C)CN1CCC2(CC1)Cc1ccccc1C(=O)O2	inactive			
Cl.O=C1OC2(CCN(c3ccccc3)CC2)Cc2ccccc21				Inhibition [13]: 29.1%
O=C1OC2(CCN(C3CCCCC3)CC2)Cc2ccccc21	inactive			
Cl.O=C1OC2(CCN(CC3CCCCC3)CC2)Cc2ccccc21		83%	47%	
